The nature of data set [1]: melting temperature; fluorescence melt of hairpins on a sequencing array, two-state fit, raised by 9.35 °C to match UV melts. Conditions: sodium 0.088 M. An outline of the steps:
(§1)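 Library hairpins on a sequenced MiSeq flow cell carried annealed Cy3 and quencher oligos, and their Cy3 fluorescence was imaged in 50 mM Na-HEPES pH 8.0 with 25 mM NaCl, in 2.5 °C steps up to 60 °C. Signals were normalised to Cy3 before quenching and to control constructs. Melting temperature and folding enthalpy were obtained from bootstrapped two-state fits, combined by inverse-variance weighting across four replicates, and the fitted temperatures were then raised by 9.35 °C to match UV melts.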

A short description of data set [2]: folding enthalpy; higher = less favourable; fluorescence melt of hairpins on a sequencing array, two-state fit. Conditions: sodium 0.088 M. An outline of the steps:
as §1

In the array DNA melting data of Ke et al. (doi:10.1101/2024.01.08.574731) one finds Tm and folding enthalpy data, which are given here for 37 sequences.

In the case of GATCTCTTCTGAGATC ((((((....)))))), in data set [1], the Tm came out at 54.7 °C. Also, the folding enthalpy in data set [2] was -39.8 kcal/mol.

Consider GAACAACGAAAGTTTTTC (((.(((....))).))), for which the Tm in data set [1] is 31.6 °C. Also, the folding enthalpy in data set [2] is -17.8 kcal/mol.

Turning to GAATTACGAAAGTAGTTC (((.(((....))).))), the Tm in data set [1] is 42.6 °C. In addition, the folding enthalpy in data set [2] is -31.5 kcal/mol.

As to GCTTAAGGAAACTTGAGC (((.(((....))).))), the Tm in data set [1] is 38.9 °C. Besides, in data set [2], the folding enthalpy was -31.5 kcal/mol.

As for GGGCACGAAAGTGAACCC ((((((....)))..))), the Tm in data set [1] is 51.7 °C. In addition, in data set [2], the folding enthalpy is -16.6 kcal/mol.

As for GTATAGCGAAAGCTTAC (((.(((....)))))), the Tm in data set [1] was 39.2 °C. Further, the folding enthalpy in data set [2] was -12.8 kcal/mol.

With GGTGGCGGAAACACCACC (((((.(....).))))), the Tm in data set [1] is 53.8 °C. In data set [2], the folding enthalpy is -42.3 kcal/mol.

For GATCTCAGAGAGATC ((((((...)))))), the Tm in data set [1] is 55.4 °C. Moreover, the folding enthalpy in data set [2] is -36 kcal/mol.

Regarding GGCATCGAAAGATCTGCC ((((((....)))..))), the Tm in data set [1] worked out at 39.6 °C. Moreover, the folding enthalpy in data set [2] was -24.9 kcal/mol.

For the sequence GATACCGAAAGGTGATC ((((((....))).))), the Tm in data set [1] amounted to 38.1 °C. Moreover, in data set [2], the folding enthalpy is -15.7 kcal/mol.

For the sequence GCCCTGCGAAAGCTTGGC (((..((....))..))), the Tm in data set [1] was 50.6 °C. The folding enthalpy in data set [2] is -23 kcal/mol.

As to GCAATAACGAAAGTTTGC (((..(((....)))))), the Tm in data set [1] was 41.3 °C. The folding enthalpy in data set [2] is -26 kcal/mol.

On to TCCCTGAAAAGGGA (((((....))))), for which the Tm in data set [1] is 48.3 °C. Further, the folding enthalpy in data set [2] was -15.6 kcal/mol.

For the sequence GGTTCTGGAAACAGAGCC ((.((((....)))).)), in data set [1], the Tm is 50.6 °C. In data set [2], the folding enthalpy is -30.5 kcal/mol.

For the sequence GTACGCGGAAACGCATAC (((.(((....))).))), in data set [1], the Tm amounted to 39.9 °C. The folding enthalpy in data set [2] was -19.6 kcal/mol.

GATCAAGGCCTTGATC ((((((....)))))): the Tm in data set [1] amounted to 55 °C. The folding enthalpy in data set [2] was -51.6 kcal/mol.

For GTCCTTCGAAAGAAGAC (((.(((....)))))), in data set [1], the Tm is 36.7 °C. Besides, the folding enthalpy in data set [2] was -18.3 kcal/mol.

Turning to GATCATAGAAATGATC ((((((....)))))), the Tm in data set [1] turned out to be 41.7 °C. Moreover, in data set [2], the folding enthalpy is -29.4 kcal/mol.

Turning to GGCGCAGGAAACTACGCC ((((.((....)).)))), the Tm in data set [1] came to 53.5 °C. The folding enthalpy in data set [2] was -39 kcal/mol.

With GATCACACACGTGATC ((((((....)))))), the Tm in data set [1] amounted to 57.9 °C. Moreover, the folding enthalpy in data set [2] is -35.8 kcal/mol.

Regarding GGGTATGGAAACATGCTC (.(.(((....))).).), the Tm in data set [1] came out at 33.4 °C. Also, in data set [2], the folding enthalpy was -23.1 kcal/mol.

On to GCGAGGTTTCGC ((((....)))), for which, in data set [1], the Tm is 49.4 °C. The folding enthalpy in data set [2] was -16 kcal/mol.

For GCAAGCGAAAGCTTTGC ((((((....))).))), the Tm in data set [1] is 53.7 °C. For the same sequence, in data set [2], the folding enthalpy was -21 kcal/mol.

For CGCGGAATGGTCCGCG ((((((....)))))), in data set [1], the Tm amounted to 69 °C. Further, the folding enthalpy in data set [2] is -30.2 kcal/mol.

Regarding GCCCACGAAAGTGTAGGC ((((((....)))..))), the Tm in data set [1] worked out at 52.8 °C. Moreover, the folding enthalpy in data set [2] is -24.5 kcal/mol.

As to GTGTTTGGAAACAAATAC ((.((((....)))).)), the Tm in data set [1] came out at 41.2 °C. In data set [2], the folding enthalpy is -29 kcal/mol.

GCATGGCGAAAGCGAGGC ((.(.((....)).).)): the Tm in data set [1] is 47.3 °C. Also, the folding enthalpy in data set [2] was -19 kcal/mol.

On to GTGCAGGGAAACCCGCAC ((((.((....)).)))), for which the Tm in data set [1] came to 54.9 °C. Further, the folding enthalpy in data set [2] is -42.2 kcal/mol.

With GACCCTGGAAACAGGGCC (.(((((....))))).), the Tm in data set [1] amounted to 47.2 °C. For the same sequence, the folding enthalpy in data set [2] is -17.2 kcal/mol.

Turning to GTAGGAGCGAAAGCTTAC (((..(((....)))))), the Tm in data set [1] was found to be 31.2 °C. Besides, in data set [2], the folding enthalpy is -11.2 kcal/mol.

With GGTATCGAAAGATTAACC ((((((....)))..))), the Tm in data set [1] came out at 30.3 °C. Also, in data set [2], the folding enthalpy was -17 kcal/mol.

Consider GAAGCCCCGAAAGGGTTC (((..(((....)))))), for which, in data set [1], the Tm was 36.9 °C. Besides, in data set [2], the folding enthalpy was -14.3 kcal/mol.

Regarding GCGTCCTGACGC ((((....)))), the Tm in data set [1] came out at 59.9 °C. Also, the folding enthalpy in data set [2] is -35.1 kcal/mol.

With GGCTACGAAAGTATGCC ((((((....))).))), the Tm in data set [1] came to 54.6 °C. The folding enthalpy in data set [2] is -37.8 kcal/mol.

For GCAACGCGAAAGCAGTGC (((..((....))..))), the Tm in data set [1] is 52.1 °C. In data set [2], the folding enthalpy is -13.3 kcal/mol.

For GCGTATGGAAACGTACGC (((((.(....).))))), the Tm in data set [1] came out at 54.7 °C. Also, in data set [2], the folding enthalpy is -48 kcal/mol.

Take GGGTCACCGAAAGGTCCC (((..(((....)))))): the Tm in data set [1] was determined as 38.9 °C. The folding enthalpy in data set [2] is -17.1 kcal/mol.
